Assay results as given in ChEMBL document CHEMBL1127600, “Mercaptoacyl amino acid inhibitors of atriopeptidase. 1. Structure-activity relationship studies of methionine and S-alkylcysteine derivatives” (J Med Chem, 1994).

Legend:
Rattus norvegicus [1] = assay: Tested for in vivo Antihypertensive activity in DOCA rat by giving peroral dose of 10 mg/kg; format: functional; details: route oral
Summary of the method: (§1)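 Male Sprague-Dawley rats (100–150 g) had DOCA-Na hypertension induced and were used 17–21 days later if mean BP was >150 mmHg. Rats were not fasted. Mean BP was recorded after 90-min equilibration. Dosing was sc in TRIS buffer (2 mL/kg) or po in 0.4% aqueous methylcellulose (4 mL/kg). The maximum BP fall over 4 h versus vehicle controls was taken, averaged over four or more animals.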

Rattus norvegicus [2] = assay: In vivo potentiation of ANF induced hypotension in rat, following subcutaneous dose of 30 mg/kg; format: functional
Summary of the method: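 Conscious male SHR (270–300 g) had caudal artery and jugular vein cannulae placed under ether. After at least 90 min of stabilization, ANF 103-125 or 99-126 was given as an iv bolus at a submaximal dose. 60–90 min later, drug or vehicle (0.2% aqueous methylcellulose with 20% Tris-HCl) was given sc. ANF was repeated 15 min after dosing, and the response was compared with vehicle controls. Values are means of four or more animals.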

[3] = target: T1, Angiotensin-converting enzyme (Oryctolagus cuniculus, UniProt P12822); assay: Tested in vitro for its inhibitory activity against angiotensin converting enzyme
T1 sequence (P12822 whole entry): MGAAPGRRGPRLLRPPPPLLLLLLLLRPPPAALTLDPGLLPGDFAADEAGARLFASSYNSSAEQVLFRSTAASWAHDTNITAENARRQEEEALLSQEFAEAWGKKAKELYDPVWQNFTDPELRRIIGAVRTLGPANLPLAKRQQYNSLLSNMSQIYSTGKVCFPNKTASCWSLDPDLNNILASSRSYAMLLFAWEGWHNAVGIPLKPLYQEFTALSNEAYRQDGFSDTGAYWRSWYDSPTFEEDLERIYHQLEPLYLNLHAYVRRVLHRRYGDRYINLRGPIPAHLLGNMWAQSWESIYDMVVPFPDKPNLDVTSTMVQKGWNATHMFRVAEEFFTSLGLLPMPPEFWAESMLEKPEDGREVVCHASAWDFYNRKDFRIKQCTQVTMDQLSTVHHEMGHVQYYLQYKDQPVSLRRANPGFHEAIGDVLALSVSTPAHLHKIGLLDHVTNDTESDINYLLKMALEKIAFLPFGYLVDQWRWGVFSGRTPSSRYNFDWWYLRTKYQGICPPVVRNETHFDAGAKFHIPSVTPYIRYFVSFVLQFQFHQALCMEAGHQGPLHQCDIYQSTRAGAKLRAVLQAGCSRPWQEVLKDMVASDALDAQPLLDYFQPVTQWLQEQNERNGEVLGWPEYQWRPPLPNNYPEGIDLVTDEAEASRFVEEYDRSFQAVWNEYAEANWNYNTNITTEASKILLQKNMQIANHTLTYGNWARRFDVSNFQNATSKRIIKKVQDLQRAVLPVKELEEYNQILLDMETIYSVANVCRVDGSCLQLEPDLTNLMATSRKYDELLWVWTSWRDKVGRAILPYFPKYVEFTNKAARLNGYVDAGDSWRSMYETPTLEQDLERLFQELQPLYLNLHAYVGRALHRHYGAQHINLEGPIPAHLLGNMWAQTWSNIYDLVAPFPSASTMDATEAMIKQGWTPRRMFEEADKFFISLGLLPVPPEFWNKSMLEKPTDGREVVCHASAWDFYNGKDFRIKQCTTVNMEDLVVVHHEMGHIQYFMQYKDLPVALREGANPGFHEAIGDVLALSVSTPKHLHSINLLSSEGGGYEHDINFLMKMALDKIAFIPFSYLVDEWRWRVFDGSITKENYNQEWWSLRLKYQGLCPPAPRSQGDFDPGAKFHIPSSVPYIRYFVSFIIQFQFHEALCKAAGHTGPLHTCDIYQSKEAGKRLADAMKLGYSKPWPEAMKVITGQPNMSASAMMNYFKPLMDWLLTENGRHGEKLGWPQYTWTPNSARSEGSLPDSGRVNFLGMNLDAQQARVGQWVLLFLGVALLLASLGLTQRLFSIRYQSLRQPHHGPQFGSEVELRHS

Neprilysin = target: T2, Neprilysin (Oryctolagus cuniculus, UniProt P08049); assay: In vitro inhibitory activity against neutral endopeptidase (NEP)
T2 sequence (P08049 whole entry): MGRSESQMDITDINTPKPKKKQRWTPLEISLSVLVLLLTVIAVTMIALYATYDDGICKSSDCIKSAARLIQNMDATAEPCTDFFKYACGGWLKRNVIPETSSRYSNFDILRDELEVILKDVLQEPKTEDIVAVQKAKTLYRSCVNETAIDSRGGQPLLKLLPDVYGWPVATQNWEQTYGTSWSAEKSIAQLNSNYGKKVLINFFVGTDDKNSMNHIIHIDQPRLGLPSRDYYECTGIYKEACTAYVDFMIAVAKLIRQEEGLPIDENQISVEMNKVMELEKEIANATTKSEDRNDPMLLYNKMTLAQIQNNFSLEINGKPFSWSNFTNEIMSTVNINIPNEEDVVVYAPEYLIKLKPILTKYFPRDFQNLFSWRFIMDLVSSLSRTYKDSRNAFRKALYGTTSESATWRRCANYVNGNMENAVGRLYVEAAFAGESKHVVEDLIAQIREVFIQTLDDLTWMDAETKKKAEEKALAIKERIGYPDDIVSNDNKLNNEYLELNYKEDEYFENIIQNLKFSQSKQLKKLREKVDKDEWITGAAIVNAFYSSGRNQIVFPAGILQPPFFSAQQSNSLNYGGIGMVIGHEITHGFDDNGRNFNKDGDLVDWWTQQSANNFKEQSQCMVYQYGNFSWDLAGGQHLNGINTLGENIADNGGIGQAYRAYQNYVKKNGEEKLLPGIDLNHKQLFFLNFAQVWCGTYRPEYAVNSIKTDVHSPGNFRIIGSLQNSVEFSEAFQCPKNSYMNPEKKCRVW
Summary of the method: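 Purified rabbit kidney NEP (EC 24.11) was the enzyme source, with [³H]Leu-enkephalin as the substrate.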

Rattus norvegicus [4] = assay: Tested for in vivo Antihypertensive activity in DOCA rat by giving peroral dose of 30 mg/kg; format: functional; details: route oral; summary of the method: as §1
Rattus norvegicus [5] = assay: Tested for in vivo Antihypertensive activity in DOCA rat by giving subcutaneous dose of 30 mg/kg; format: functional; summary of the method: as §1

| SMILES | IC50 [3] [nM] | IC50 (Neprilysin) [nM] | Delta blood pressure (Rattus norvegicus [1]) [mmHg] | Delta blood pressure (Rattus norvegicus [2]) [mmHg] | Delta blood pressure (Rattus norvegicus [4]) [mmHg] | Delta blood pressure (Rattus norvegicus [5]) [mmHg] | Delta blood pressure (Rattus norvegicus [2]; 30 mg/kg) [mmHg] |
| --- | --- | --- | --- | --- | --- | --- | --- |
| COC(=O)[C@@H](CCSC)NC(=O)[C@H](CSC(C)=O)Cc1ccccc1 | – | – | 14 | 45 | – | – | – |
| CSCC[C@@H](NC(=O)[C@@H](CSC(=O)c1ccccc1)Cc1ccccc1)C(N)=O | – | – | – | – | – | 0 | – |
| CCSCC[C@@H](NC(=O)[C@@H](CS)Cc1ccccc1)C(=O)O | 215 | 5 | – | 20 | – | – | – |
| CSCC[C@@H](NC(=O)[C@@H](CSC(C)=O)Cc1ccccc1)C(=O)O | – | – | – | – | – | 48 | – |
| CCOC(=O)[C@@H](CCSC)NC(=O)C1(CSC(C)=O)CCCC1 | – | – | 27 | – | – | – | – |
| CCSCC[C@@H](NC(=O)[C@H](CS)Cc1ccccc1)C(=O)O | > 1000 | 31 | – | 30 | 0 | – | – |
| O=C(N[C@H](CSCCc1ccccc1)C(=O)O)[C@@H](CS)Cc1ccccc1 | 80 | 110 | – | 37 | 0 | – | – |
| CC(C)(C)SC[C@@H](NC(=O)[C@H](CS)Cc1ccccc1)C(=O)O | 640 | 231 | – | 0 | – | – | – |
| O=C(N[C@H](CSCCc1ccccc1)C(=O)O)[C@H](CS)Cc1ccccc1 | > 1000 | 133 | – | 23 | 38 | – | – |
| CSCC[C@@H](NC(=O)[C@H](CS)Cc1ccccc1)C(=O)O | > 1000 | 3.5 | 30 | 50 | – | – | – |
| Cc1ccc(CSC[C@@H](NC(=O)[C@@H](CS)Cc2ccc(-c3ccccc3)cc2)C(=O)O)cc1 | 180 | 180 | – | 0 | 19 | – | – |
| Cc1ccc(CSC[C@@H](NC(=O)[C@H](CS)Cc2ccc(-c3ccccc3)cc2)C(=O)O)cc1 | > 1000 | 290 | – | 0 | – | – | – |
| CCSC[C@@H](NC(=O)C(CS)Cc1ccccc1)C(=O)O (stereo partly drawn) | 45 | 6.5 | – | 25 | – | – | – |
| CCOC(=O)CNC(=O)[C@@H](CCSC)NC(=O)C(CSC(C)=O)Cc1ccccc1 (stereo partly drawn) | – | > 300 | 0 | – | – | – | – |
| CSCC[C@@H](NC(=O)[C@H](CSC(C)=O)Cc1ccccc1)C(N)=O | – | – | – | 27 | – | – | – |
| Cc1ccc(CSC[C@@H](NC(=O)[C@H](CS)Cc2ccc3ccccc3c2)C(=O)O)cc1 | – | – | – | 0 | – | – | – |
| Cc1ccc(CSC[C@@H](NC(=O)[C@H](CS)Cc2ccccc2)C(=O)O)cc1C | > 1000 | 541 | – | 0 | – | – | – |
| Cc1ccc(CSC[C@@H](NC(=O)[C@H](CS)Cc2cccc3ccccc23)C(=O)O)cc1 | 90 | 39 | – | 0 | – | – | – |
| CSCC[C@@H](NC(=O)C(CSC(C)=O)Cc1ccccc1)C(=O)N1CCCC1 (stereo partly drawn) | – | – | 24 | 29 | – | – | – |
| CC(=O)SC[C@@H](Cc1ccccc1)C(=O)N[C@H](CSCc1ccc(C)cc1)C(N)=O | – | – | 29 | 12 | – | – | – |
| CCCC(CS)C(=O)N[C@H](CSCC)C(=O)O (stereo partly drawn) | 1000 | > 300 | – | – | – | – | – |
| CSCC[C@@H](NC(=O)[C@@H](CS)CCc1ccccc1)C(=O)O | 150 | 60 | 18 | – | – | – | – |
| O=C(N[C@H](CSCc1ccccc1)C(=O)O)[C@H](CS)Cc1ccc(Cl)cc1 | > 1000 | 147 | – | 0 | – | – | – |
| CSCC[C@@H](NC(=O)C(CSC(C)=O)Cc1ccccc1)C(=O)NCCO (stereo partly drawn) | – | – | 24 | 25 | – | – | – |
| CSCC[C@@H](NC(=O)C(CSC(C)=O)Cc1ccccc1)C(=O)N1CCOCC1 (stereo partly drawn) | – | > 300 | 20 | 24 | – | – | – |

Further lines, with some results ahead:

| IC50 [3] [nM] | IC50 (Neprilysin) [nM] | SMILES | Delta blood pressure (Rattus norvegicus [1]) [mmHg] | Delta blood pressure (Rattus norvegicus [2]) [mmHg] | Delta blood pressure (Rattus norvegicus [4]) [mmHg] | Delta blood pressure (Rattus norvegicus [5]) [mmHg] | Delta blood pressure (Rattus norvegicus [2]; 30 mg/kg) [mmHg] |
| --- | --- | --- | --- | --- | --- | --- | --- |
| 35 | 6.5 | CSCC[C@@H](NC(=O)[C@@H](CS)Cc1ccccc1)C(=O)O | 31 | 23 | – | – | – |
| 170 | 49 | CC(C)(C)SC[C@@H](NC(=O)[C@@H](CS)Cc1ccccc1)C(=O)O | – | 25 | 17 | – | – |
| 77 | 1.5 | CSC[C@@H](NC(=O)[C@@H](CS)Cc1ccccc1)C(=O)O | – | 30 | 0 | – | – |
| – | > 300 | Cc1ccc(CSC[C@@H](NC(=O)[C@@H](CS)Cc2ccccc2)C(N)=O)cc1 | – | 0 | – | – | – |
| 1250 | 14 | O=C(N[C@H](CSCc1ccccc1)C(=O)O)C(CS)Cc1ccccc1 (single isomer, unassigned) | – | – | 18 | – | 19 |
| > 1000 | 94 | CSCC[C@@H](NC(=O)[C@H](CS)Cc1ccccc1)C(N)=O | – | – | – | – | – |
| > 1000 | 274 | O=C(N[C@H](CSC(c1ccccc1)(c1ccccc1)c1ccccc1)C(=O)O)C(CS)Cc1ccccc1 (stereo partly drawn) | – | 0 | – | – | – |
| 95 | 2 | COc1ccc(CSC[C@@H](NC(=O)[C@@H](CS)Cc2ccccc2)C(=O)O)cc1 | – | – | 28 | – | – |
| > 1000 | 2.5 | CCCC(CS)C(=O)N[C@H](CCSC)C(=O)O (stereo partly drawn) | – | – | – | – | – |
| 700 | 3.5 | CSCC[C@@H](NC(=O)C1(CS)CCCC1)C(=O)O | – | – | – | 24 | – |
| 115 | 19 | O=C(N[C@@H](CSCc1ccccc1)C(=O)O)[C@@H](CS)Cc1ccccc1 | – | 11 | – | – | – |
| > 1000 | 76 | CSCC[C@@H](NC(=O)[C@@H](CS)Cc1ccccc1)C(N)=O | – | 26 | – | – | – |
| 460 | > 300 | Cc1ccc(CSC[C@@H](NC(=O)[C@@H](CS)Cc2ccc3ccccc3c2)C(=O)O)cc1 | – | 0 | – | – | – |
| 44 | 3 | O=C(N[C@H](CSCc1ccccc1)C(=O)O)[C@@H](CS)Cc1ccc(Cl)cc1 | – | 19 | 20 | – | – |
